CHO parental Ca: signal in parental CHO cells, OX1R antagonist counter-screen. 330,000 compounds, 0.63% hits. inhibition, % at 5.6 µM. parental CHO-K1, ATP-induced calcium, Fluo-8 fluorescence. AID 463079;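 active means inhibition above that plate's mean sample inhibition plus 3 SD, cut at about 26% in these data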;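 further: 0% = ATP-challenged DMSO wells and 100% = DMSO wells without ATP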
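Measured by: calcium-sensitive Fluo-8 fluorescence / Test system: CHO parental line / Controls: ATP-challenged DMSO wells low, unchallenged DMSO wells high / Measure: % inhibition / Compound: single nominal dose of 5.6 µM per compound / Replicates: single well per compound, no replicates / Reagent: ATP as calcium-mobilizing challenge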
OX1R antag-1: blocks the human orexin 1 receptor; O43613; CHO/OX1R cells, Fluo-8 calcium fluorescence, orexin A; inhibition, % at 5 µM; 330,000 compounds, 0.43% hits; AID 434989;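 active means inhibition above its plate's threshold, mean inhibition of all tested compounds on the plate plus 3 SD, cut at about 37% in these data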;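 further: 0% = orexin A challenge wells and 100% = SB-334867-A antagonist wells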
TAAR1 ag: human TAAR1 agonism | CHO RD-HGA16 TAAR1, Fluo-8 calcium fluorescence; vehicle wells 0%, saturating PEA agonist 100% | activation, % at 3 µM | 360,000 compounds, 0.99% hits | AID 624467;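 active means activation above the mean activation of all test compounds in the run plus 3 SD, cut at about 38% in these data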
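Repeats: no replicates (n 1) | Material: CHO-derived RD-HGA16 cells with stable Gα16 and human TAAR1 | Technique: Kinetic Fluo-8 calcium fluorescence | Schedule: 17-24 h seeding, 75 min 37 °C dye, 30 min RT | Evaluation: % activation from peak over basal fluorescence ratio, DMSO-to-PEA scaled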
GPR7 antag: blocks human GPR7 receptor signaling | inhibition, % at 4.4 µM | 290,000 compounds, 1.1% hits | GPR7-expressing cells, fluorescence antagonist assay; in the data active means inhibition above about 16%, passing the limit was not always enough;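 further: cells stimulated with the agonist NPW; 0% = agonist with vehicle and 100% = vehicle without agonist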
Target sequence (P48145 whole entry, looked up): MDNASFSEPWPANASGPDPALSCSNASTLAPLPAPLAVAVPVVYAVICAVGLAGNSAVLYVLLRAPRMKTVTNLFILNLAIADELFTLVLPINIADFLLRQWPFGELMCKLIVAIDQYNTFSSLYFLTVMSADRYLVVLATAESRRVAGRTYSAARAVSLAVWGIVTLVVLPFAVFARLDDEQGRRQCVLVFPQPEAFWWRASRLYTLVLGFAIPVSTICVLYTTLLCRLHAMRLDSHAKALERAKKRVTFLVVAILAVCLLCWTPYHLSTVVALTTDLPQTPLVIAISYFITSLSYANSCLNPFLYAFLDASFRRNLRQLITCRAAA
OX1R antag-2: blocks the human orexin 1 receptor; O43613; OX1R-expressing cells, FRET antagonist read-out; inhibition, % at 6.6 µM; 330,000 compounds, 1.8% hits; in the data active means inhibition mostly above about 38%, no sharp cut-off; inactive means mostly below about 40%;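 further: 0% = agonist challenge alone and 100% = reference antagonist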
TAAR1 antagonist: antagonists of human TAAR1 | inhibition, % at 3 µM | 360,000 compounds, 1.5% hits | Q96RJ0 | CHO RD-HGA16 TAAR1, Fluo-8 calcium fluorescence, antagonist;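 active means inhibition above a per-plate cutoff, the mean inhibition of test compounds on that plate plus 3 SD, cut at about 49% in these data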;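 further: 0% = DMSO plus EC80 beta-PEA response and 100% = DMSO alone without agonist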
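Assay system: RD-HGA16 CHO cells with stable hTAAR1 and Gα16 / Reagent: EC80 β-phenethylamine stimulus / Doses: 3 µM, single point / Timing: dye loading 75 min at 37 °C, then 30 min room temperature / Measured by: Fluo-8 intracellular calcium dye fluorescence, real-time kinetic reads / Controls: vehicle wells and EC80 agonist wells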
nonsel antag count: nonselective antagonist in TAAR1 antagonist counter-screen; 2,400 compounds, 77% hits; inhibition, % at 3 µM; shares compounds with TAAR1 antagonist; counterscreen cell line, calcium fluorescence, antagonist mode; in the data active means inhibition above about 22%;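 further: CHO-Ga16 host cells stimulated with ATP at an EC80 level; 0% = agonist EC80 plus vehicle and 100% = vehicle without agonist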
TAAR1 ant conf: confirmation of human TAAR1 antagonists. 2,400 compounds, 40% hits. AID 651785. inhibition, % at 3 µM. shares compounds with TAAR1 antagonist. TAAR1-expressing cells, fluorescence antagonist read-out; in the data active means inhibition above about 49%;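 further: CHO-Ga16 host cells challenged with agonist PEA near its EC80; 0% = agonist at EC80 plus vehicle and 100% = vehicle with no agonist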
Ga16 ag counter: nonselective Ga16 agonism, counter-screen. shares compounds with TAAR1 antagonist. 2,400 compounds, 18% hits. activation, % at 3 µM. Ga16-expressing cells, calcium fluorescence, agonist counterscreen; in the data active means activation above about 12%;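 further: 0% = vehicle wells and 100% = saturating stimulus response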
TAAR1 ag count: activates human TAAR1 in antagonist counter-screen | shares compounds with TAAR1 antagonist | AID 651955 | hTAAR1 cell line, fluorescence activation, agonist mode | 2,400 compounds, 2% hits | activation, % at 3 µM; in the data active means activation above about 37%;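 further: CHO cells stably expressing TAAR1 with calcium dye readout; 0% = DMSO vehicle and 100% = full agonist response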
An asterisk follows results filed as active; x = no result given. An excerpt weighted towards active compounds, which were near 4.6% of everything screened.

SMILES	CHO parental Ca	OX1R antag-1	TAAR1 ag	GPR7 antag	OX1R antag-2	TAAR1 antagonist	nonsel antag count	TAAR1 ant conf	Ga16 ag counter	TAAR1 ag count
COc1cccc(C(=O)NCCCNc2nc3cc(C)cc(C)c3cc2C#N)c1	x	x	6	x	x	34	x	x	x	x
Cc1ccc(COn2c(-c3ccc(Cl)cc3)nc3ccc([N+](=O)[O-])cc32)cc1	-7	-1	34	2	13	27	x	x	x	x
CCOc1ccc(/C=C2\SC(=S)N(NS(=O)(=O)c3ccc(C)cc3)C2=O)cc1OC	-10	-20	12	-19	56	75*	29*	51*	7	4
COc1ccc(NS(=O)(=O)c2ccc(OCC(=O)N3CCOCC3)cc2)cc1	2	-4	10	-12	1	-6	x	x	x	x
COc1ccc(/C=N\NC(=O)c2cc3c(ccc4ccccc43)o2)cc1O	x	x	10	12	x	57*	40*	55*	13*	12
COc1ccc(-c2ccc(C(=O)Nc3cc(OC)c(OC)c(OC)c3)c3occc23)c(C)c1	x	x	0	x	x	61*	30*	49*	9	10
COC(=O)c1ccc(COc2ccc(/C=C(\C#N)c3nc4ccccc4[nH]3)cc2OC)o1	2	-1	14	-6	24	61*	32*	45	7	7
Cc1ccc(NC(=O)[C@@H]2O[C@H](CO)[C@@H](O)[C@H]2O)cc1C(F)(F)F	x	x	5	x	x	1	x	x	x	x
COc1ccc(NC(=O)N(C)[C@H]2C[C@H]3c4[nH]c5c(-c6ccccc6)cccc5c4CCN3C(=O)[C@H]2[C@H](C)O)cc1	x	x	16	x	x	69*	41*	53*	8	6
Cc1ccc(NC(=O)CCN2C(=O)NC3(CCCC3)C2=O)cc1	x	x	0	x	x	-11	x	x	x	x
CC(=O)c1cccc(N=c2scc(-c3ccc(S(=O)(=O)N4CCOCC4)cc3)n2CCO)c1	12	25	18	14	28	36	x	x	x	x
Cc1sc2ncnc(N3CCC(C(=O)Nc4cc(Cl)ccc4Cl)CC3)c2c1C	-19	-34	1	x	36	63*	30*	42	3	0
CCCCCCCCN1C(=O)[C@@H](CC(=O)NCc2ccccc2)C[C@@]2(C(=O)OC)C1=C[C@H](C1CCCC1)O[C@@H]2C	x	x	-1	x	x	-13	x	x	x	x
COc1ccc(-c2cc(-c3nnc(COC(=O)C4CC4C)o3)c3ccccc3n2)cc1OC (configuration not stated)	-16	-25	11	-9	20	65*	21	41	5	1
Cc1cc(C[n+]2ncsc2N)c2ncccc2c1	-19	-16	1	-6	5	-9	x	x	x	x
C[C@]12CC[C@H]3C(=CCc4cc(O)ccc43)[C@@H]1CCC2=O	-4	-2	16	7	8	83*	35*	59*	12*	13
COc1ccc(NC(=O)N(C)C[C@@H]2OCc3cnnn3CCCC(=O)N([C@H](C)CO)C[C@H]2C)c(OC)c1	x	x	0	x	x	-6	x	x	x	x
O=C(NC[C@H]1CCCO1)c1cccc2c1C(=O)c1ccc(-c3ccc(F)cc3OCc3ccccc3)cc1S2(=O)=O	-4	7	19	x	16	69*	37*	51*	8	8
COc1cc(C(=O)NCCOc2cccc3cccnc23)cc(OC)c1OC	2	-18	20	-13	18	74*	34*	55*	11	12
